Source: article PMC6424611 (Journal of molecular biology, 2019)
Where no end group is shown, it is not given here. [ ]: non-standard residue; d: D form. The star is where a group is joined. Biotin = O=C1N[C@H]2[C@H](CS[C@H]2CCCCC(=O)*)N1; TTDS = NCCCOCCOCCOCCCNC(=O)CCC(=O)*; pS = N[C@@H](COP(=O)(O)O)C(=O)O

Tests used:
SNTB1 PDZ = molecular target: T1, SNTB1 PDZ (Homo sapiens, UniProt Q13884); test: holdup assay; type: binding; details: ~4 μM PDZ
T1 sequence (Q13884 112-195 limits assumed): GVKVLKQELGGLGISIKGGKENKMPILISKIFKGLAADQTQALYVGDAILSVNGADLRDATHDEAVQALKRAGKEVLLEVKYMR
Method in brief: (§1)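 Automated holdup against N-terminally biotinylated (TTDS linker) RSK1 725–735 peptides, unphosphorylated and phosphorylated, in triplicate. PDZome v2 clones were codon-optimized and expressed in E. coli, with soluble lysate adjusted to ~4 μM. BI is the PDZ fraction depleted from the fluid phase.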

SCRIB-3 PDZ = test: holdup assay, updated analysis; type: binding, human; details: weak partner; automated computational protocol
Method in brief: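 The same triplicate holdup datasets (biotinylated RSK1 725–735, unphosphorylated and phosphorylated, vs ~4 μM PDZome lysates) were re-analysed with an updated automated computational protocol. This gave alternative BI values, reported as supplemental values alongside the conventional analysis.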

PPP1R9A PDZ = test: holdup assay; type: binding, human; details: ~4 μM PDZ
Method in brief: as §1

HTRA1 PDZ = HTRA1 PDZ (Homo sapiens, UniProt Q92743); test: holdup assay; type: binding; details: ~4 μM PDZ
Chain of HTRA1 PDZ (Q92743 365-467 limits assumed): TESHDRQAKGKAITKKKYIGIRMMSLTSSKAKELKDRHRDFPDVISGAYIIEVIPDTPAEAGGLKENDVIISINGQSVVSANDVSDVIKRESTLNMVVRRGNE
Method in brief: as §1

DLG4-2 PDZ = test: holdup assay; type: binding, human; details: fraction of PDZ depleted; ~4 μM PDZ; biotinylated RSK1_725–735; triplicates
SNTA1 PDZ = molecular target: T2, SNTA1 PDZ (Homo sapiens, UniProt Q13424); test: holdup assay; type: binding; details: ~4 μM PDZ
T2 sequence (Q13424 87-170 limits assumed): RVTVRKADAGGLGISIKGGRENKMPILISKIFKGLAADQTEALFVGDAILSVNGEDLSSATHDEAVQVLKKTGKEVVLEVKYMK
Method in brief: as §1

MAST1 PDZ = molecular target: T3, MAST1 PDZ (Homo sapiens, UniProt Q9Y2H9); test: holdup assay; type: binding; details: ~4 μM PDZ
T3 sequence (Q9Y2H9 967-1055 limits assumed): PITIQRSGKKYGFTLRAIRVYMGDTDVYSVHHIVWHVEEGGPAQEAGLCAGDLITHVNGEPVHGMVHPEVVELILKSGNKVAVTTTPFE
Method in brief: as §1

MAGI2-2 PDZ = MAGI2-2 PDZ (Homo sapiens, UniProt Q86UL8); test: holdup assay; type: binding; details: ~4 μM PDZ
Chain of MAGI2-2 PDZ (Q86UL8 426-510 limits assumed): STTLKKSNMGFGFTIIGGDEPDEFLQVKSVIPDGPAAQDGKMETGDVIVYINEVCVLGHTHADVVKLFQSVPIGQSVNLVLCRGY
Method in brief: as §1

GRID2IP-1 PDZ = test: holdup assay; type: binding, human; details: ~4 μM PDZ
Method in brief: as §1

LIMK2 PDZ = test: holdup assay; type: binding, human; details: ~4 μM PDZ
Method in brief: as §1

DFNB31-3 PDZ = test: holdup assay; type: binding, human; details: ~4 μM PDZ
Method in brief: as §1

[1] = system: human PDZ domains (PDZome); test: holdup assay, PDZome-binding profile
Method in brief: (§2)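 Automated holdup in triplicate measured biotinylated (N-terminal TTDS linker) RSK1 725–735 peptides, unphosphorylated or phosphorylated, against E. coli-expressed PDZome v2 domains. Soluble lysate was adjusted to ~4 μM, giving 255 domains for the unphosphorylated and 252 for the phosphorylated peptide. Binding intensity (BI) is the fraction of PDZ depleted from the fluid phase. BI 0.2 was the high-confidence threshold.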

GOPC PDZ = GOPC PDZ (Homo sapiens, UniProt Q9HD26); test: holdup assay; type: binding; details: fraction of PDZ depleted; ~4 μM PDZ; biotinylated RSK1_725–735; triplicates
MAGI1-2 PDZ = MAGI1-2 PDZ (Homo sapiens, UniProt Q96QZ7); test: holdup assay; type: binding
Chain of MAGI1-2 PDZ (Q96QZ7 472-554 limits assumed): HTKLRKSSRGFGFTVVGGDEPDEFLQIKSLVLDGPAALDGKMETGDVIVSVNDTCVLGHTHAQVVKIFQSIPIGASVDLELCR
Method in brief: as §1

PTPN3 PDZ = test: holdup assay; type: binding, human; details: ~4 μM PDZ
Method in brief: as §1

SYNJ2BP PDZ = molecular target: T4, SYNJ2BP PDZ (Homo sapiens, UniProt P57105); test: holdup assay; type: binding; details: fraction of PDZ depleted; ~4 μM PDZ; biotinylated RSK1_725–735; triplicates
T4 sequence (P57105 13-100 limits assumed): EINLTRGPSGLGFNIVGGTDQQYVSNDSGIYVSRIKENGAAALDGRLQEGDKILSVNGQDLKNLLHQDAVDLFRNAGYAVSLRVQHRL
Method in brief: as §1

GRID2IP-2 PDZ = GRID2IP-2 PDZ (Homo sapiens, UniProt A4D2P6); test: holdup assay; type: binding; details: fraction of PDZ depleted; ~4 μM PDZ; biotinylated RSK1_725–735; triplicates
Chain of GRID2IP-2 PDZ (A4D2P6 279-356 limits assumed): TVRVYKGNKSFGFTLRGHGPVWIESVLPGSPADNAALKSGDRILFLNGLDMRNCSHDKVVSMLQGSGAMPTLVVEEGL
Method in brief: as §2

MAST2 PDZ = molecular target: T5, MAST2 PDZ (Homo sapiens, UniProt Q6P0Q8); test: holdup assay; type: binding; details: ~4 μM PDZ
T5 sequence (Q6P0Q8 1104-1192 limits assumed): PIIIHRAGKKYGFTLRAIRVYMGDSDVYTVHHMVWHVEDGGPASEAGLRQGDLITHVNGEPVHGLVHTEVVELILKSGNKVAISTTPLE
Method in brief: as §1

MAGI3-2 PDZ = test: holdup assay; type: binding, human; details: fraction of PDZ depleted; ~4 μM PDZ; biotinylated RSK1_725–735; triplicates
Method in brief: as §2

SHANK3 PDZ = test: holdup assay; type: binding, human; details: ~4 μM PDZ
Method in brief: as §1

LNX1 −3 PDZ = test: holdup assay; type: binding, human; details: ~4 μM PDZ
Method in brief: as §1

GORASP1 PDZ = test: holdup assay; type: binding, human; details: ~4 μM PDZ
Method in brief: as §1

NHERF3-1 PDZ = molecular target: T6, NHERF3-1 PDZ (Homo sapiens, UniProt Q5T2W1); test: holdup assay; type: binding; details: ~4 μM PDZ
T6 sequence (Q5T2W1 9-90 limits assumed): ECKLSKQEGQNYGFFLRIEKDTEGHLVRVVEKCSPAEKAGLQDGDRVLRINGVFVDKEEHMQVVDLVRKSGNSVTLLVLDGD
Method in brief: as §1

PDZRN4-1 PDZ = molecular target: T7, PDZRN4-1 PDZ (Homo sapiens, UniProt Q6ZMN7); test: holdup assay; type: binding; details: fraction of PDZ depleted; ~4 μM PDZ; biotinylated RSK1_725–735; triplicates
T7 sequence (Q6ZMN7 224-314 limits assumed): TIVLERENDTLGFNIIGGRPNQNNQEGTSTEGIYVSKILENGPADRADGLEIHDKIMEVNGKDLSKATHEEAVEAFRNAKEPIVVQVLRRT
Method in brief: as §2

PDZRN3-1 PDZ = molecular target: T8, PDZRN3-1 PDZ (Homo sapiens, UniProt Q9UPQ7); test: holdup assay; type: binding; details: ~4 μM PDZ
T8 sequence (Q9UPQ7 249-339 limits assumed): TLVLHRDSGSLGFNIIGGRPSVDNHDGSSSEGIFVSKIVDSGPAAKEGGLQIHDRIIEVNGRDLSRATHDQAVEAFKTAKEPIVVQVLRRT
Method in brief: as §1

[2] = fraction of PDZ depleted, biotinylated RSK1_725–735, triplicates
[3] = read-out: KD, estimated, from BI, estimated 17 μM peptide
[4] = BI threshold 0.2, compared to the unphosphorylated peptide

binding intensity (BI) (SNTB1 PDZ; [2]): 0.45 ± 0.08
Kd (SNTB1 PDZ; [3]): 18.6 µM
binding intensity (BI) (PPP1R9A PDZ; [2]): 0.33 ± 0.02
Kd (PPP1R9A PDZ; [3]): 31.8 µM
binding intensity (BI) (HTRA1 PDZ; [2]): 0.36 ± 0.01
Kd (HTRA1 PDZ; [3]): 27.7 µM
binding intensity (BI) (DLG4-2 PDZ): 0.25 ± 0.02
binding intensity (BI) (SNTA1 PDZ; [2]): 0.53 ± 0.01
Kd (SNTA1 PDZ; [3]): 13.2 µM
binding intensity (BI) (MAST1 PDZ; [2]): 0.08 ± 0.03
Kd (MAST1 PDZ; [3]): > 100 µM
binding intensity (BI) (MAGI2-2 PDZ; [2]): 0.23 ± 0.03
Kd (MAGI2-2 PDZ; [3]): 53.8 µM
binding intensity (BI) (GRID2IP-1 PDZ; [2]): 0.24 ± 0.01
Kd (GRID2IP-1 PDZ; [3]): 50.8 µM
binding intensity (BI) (LIMK2 PDZ; [2]): 0.22 ± 0.07
Kd (LIMK2 PDZ; [3]): 57.2 µM
binding intensity (BI) (DFNB31-3 PDZ; [2]): −0.01 ± 0.02
Kd (DFNB31-3 PDZ; [3]): > 100 µM
number of detectable binders lost [1, 4]: 12
number of new binders gained [1, 4]: 10
average BI ([1]; PDZome profile): 0.33
maximal BI ([1]; PDZome profile): 0.54
binding intensity (BI) (GOPC PDZ): 0.25 ± 0.10
binding intensity (BI) (MAGI1-2 PDZ; fraction of PDZ depleted, ~4 μM PDZ, biotinylated RSK1_725–735, triplicates): 0.15 ± 0.02
down regulation of interaction by phosphorylation (MAGI1-2 PDZ; holdup, phosphorylated vs unphosphorylated): a factor of five
Kd (MAGI1-2 PDZ; read-out: KD, estimated, from BI, estimated 17 μM peptide, ~4 μM PDZ): 92.9 µM
binding intensity (BI) (PTPN3 PDZ; [2]): 0.21 ± 0.02
Kd (PTPN3 PDZ; [3]): 60.8 µM
binding intensity (BI) (SYNJ2BP PDZ): 0.54 ± 0.03
binding intensity (BI) (GRID2IP-2 PDZ): 0.00 ± 0.01
binding intensity (BI) (MAST2 PDZ; [2]): 0.23 ± 0.03
Kd (MAST2 PDZ; [3]): 53.8 µM
binding intensity (BI) (MAGI3-2 PDZ): 0.28 ± 0.06
binding intensity (BI) (SHANK3 PDZ; [2]): 0.07 ± 0.01
Kd (SHANK3 PDZ; [3]): > 100 µM
binding intensity (BI) (LNX1 −3 PDZ; [2]): 0.24 ± 0.07
Kd (LNX1 −3 PDZ; [3]): 50.8 µM
binding intensity (BI) (GORASP1 PDZ; [2]): 0.23 ± 0.03
Kd (GORASP1 PDZ; [3]): 53.8 µM
binding intensity (BI) (NHERF3-1 PDZ; [2]): 0.03 ± 0.01
Kd (NHERF3-1 PDZ; [3]): > 100 µM
binding intensity (BI) (PDZRN4-1 PDZ): 0.54 ± 0.03
binding intensity (BI) (PDZRN3-1 PDZ; [2]): 0.45 ± 0.01
Kd (PDZRN3-1 PDZ; [3]): 18.6 µM
Substance: phosphorylated RSK1 peptide: RSK1 C-terminal PBM peptide phosphorylated at position −3; same constructs as the unphosphorylated ({Biotin-TTDS}-RRVRKLP[pS]TTL)
interaction partner by updated analysis (SCRIB-3 PDZ): new partners
